SKKanGAS inh = blocks kanamycin growth of S. pyogenes SKKanGAS strain. BacTiter-Glo, 6 h. inhibition, % at 7.5 µM. 300,000 tested, 1.3% active;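 active = mean replicate score, as percent of positive control median, at least 50; inconclusive = mean below 50 but one replicate at or above 50; inactive = mean and every replicate below 50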;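 note: strain carries kanamycin resistance gene driven by streptokinase promoter and grows in 40 µg/ml kanamycin; loss of luminescence reflects streptokinase promoter inhibition or plain growth inhibition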
Beta cell apopt = beta cell apoptosis inhibition; INS-1E cytokine-induced death, ATP luminescence, 48 h; percent of positive-control rescue, neutral wells zero; protection from apoptosis, % (test concentration not listed); 300,000 tested, 0.8% active; AID 435005;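 active = Every replicate reaches about 75%, or at least half do and their mean reaches it too, limit read from the data; inconclusive = At least half of replicates reach the limit but their mean does not; inactive = Under half of replicates reach the limit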;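 note: higher means more ATP so stronger rescue from cytokine killing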
Calb FLC = affects C. albicans growth with fluconazole. C. albicans CaCi-2 (fluconazole-resistant clinical isolate) + fluconazole, Alamar Blue growth, 48 h. growth inhibition, % (concentration not given with the values). 300,000 tested, 0.57% active. AID 1979;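 active = growth inhibition above about 58% in most replicates, limit read from the data, passing the limit was not always enough; inconclusive = exactly half the replicates above a set limit; inactive = most replicates below a set limit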;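 note: all wells also contain fluconazole at 8 µg/ml as a sub-toxic cotreatment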
CSC inhib = cancer stem cell inhibition. cancer stem cell-like cells viability, luminescence. inhibition, % at 7.5 µM. 300,000 tested, 1.1% active. AID 2717; in the data active = inhibition above about 75%; inconclusive = no clear call, values can overlap the other calls; tested in HMLE shEcad cells
Mdm2 MdmX PPI = disrupts the human Mdm2-MdmX interaction; SaOS-2 split-luciferase Mdm2/MdmX complementation, luminescence; inhibition, % at 8 µM; 330,000 tested, 3% active;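 active = inhibition of at least 50% at 8 µM in the primary screen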
T cruzi repl = blocks replication of Trypanosoma cruzi; inhibition, % (no concentration beside the values); 300,000 tested, 1.4% active; T. cruzi beta-gal in NIH3T3, luminescence, 90 h; AID 1885;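 active = mean inhibition across valid replicates above about 55%, limit read from the data; inconclusive = mean below that limit but half or more replicates reach it; inactive = mean below it, under half of replicates reach it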;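 note: signal also drops with host cell toxicity which is not excluded here; higher percent means less beta-gal luminescence so fewer parasites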
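System: NIH/3T3 fibroblasts plus reporter T. cruzi. Medium: DMEM plus 2% FBS. Probe or stimulus: 5000 reporter trypomastigotes per well. Compound: single 50 nL compound addition per well in DMSO. Incubation: co-culture of at least 90 h after 3 h attachment. Detection: GalScreen β-gal luminescence, detergent lysis, 60 min. Evaluation: parasite load inhibition, %.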
Mdm2-MdmX conf = human Mdm2/MdmX binding inhibition, confirmed. 10,000 tested, 55% active. luminescent assay. shares compounds with Mdm2 MdmX PPI. AID 489028. inhibition, % at 8 µM; in the data active = inhibition above about 40%
Full FLuc ctr = inhibits full-length luciferase, flagging false Mdm2/MdmX hits; shares compounds with Mdm2 MdmX PPI; SaOS-2 full-length luciferase counterscreen, luminescence; inhibition, % at 8 µM; 6,200 tested, 77% active;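 active = mean inhibition at 8 µM reaching about 37%, which flags the compound as non-specific, limit read from the data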;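 note: p53-null SaOS-2 cells with luciferase driven by a doxycycline-inducible promoter; compound on cells about two nights before reading with doxycycline added after day one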
Of the large screens only hits and unclear results are named; the others gave an inactive call (follow-up assays come after a bar, where shown). Shown are actives, neighbours in structure and some others; about 5.7% of the full set was active somewhere.

CC(Sc1ccccc1)C(=O)NNC(=O)c1csc(N2CCOCC2)n1 (configuration not stated)	none (no result: Beta cell apopt)
O=C(NNC(=O)C12CC3CC(CC(C3)C1)C2)c1ccccc1O	Mdm2 MdmX PPI 52.5 (no result: SKKanGAS inh, Calb FLC, T cruzi repl) | Mdm2-MdmX conf inactive
CCc1ccc(CCC(=O)Nc2ccc(Cl)cc2)o1	none
CC1CCC(NC(=O)c2ccc(NC(=O)CC3SC(N4CCCC4)=NC3=O)cc2)CC1 (configuration not stated)	none
CCN(CC(=O)N1CCOCC1)S(=O)(=O)c1ccc(F)cc1	none
COc1cc(/C=N/NC(=O)c2ccccc2NS(=O)(=O)c2cccs2)ccc1O	none (no result: SKKanGAS inh, Beta cell apopt, Calb FLC, CSC inhib, T cruzi repl)
CCOC(=O)[C@@H]1[C@H]2COc3ccc(Br)cc3[C@H]2N2C(=O)N(c3ccc(F)cc3)C(=O)[C@@]12C	none
COc1nc(-c2ccccc2)cc(-c2ccc3c(c2)OCO3)c1C#N	Mdm2 MdmX PPI 56.9 | Mdm2-MdmX conf 57.5 | Full FLuc ctr 58.4
N#CCSc1nc2ccccc2c2nc3ccccc3n12	Beta cell apopt 103, CSC inhib 85, Mdm2 MdmX PPI 87 | Mdm2-MdmX conf 63 | Full FLuc ctr 87
COc1ccc2c(c1)c1nc3ccccc3nc1n2Cc1ccc(OC(C)C)c(OC)c1	none
OC(COc1ccccc1)CN1CCCC1 (configuration not stated)	none
Cc1ccc(S(=O)(=O)N(C)CC(=O)N2CC(C)OC(C)C2)cc1 (configuration not stated)	SKKanGAS inh inconclusive
Cc1ccc(C)c2[nH]c(=O)c(CCNC(=O)CCc3ccccc3)cc12	none
COc1ccccc1C(=O)NCCC(=O)NC1CCCCCC1	none (no result: SKKanGAS inh, Calb FLC, T cruzi repl)
NC(=O)c1sc2nc3c(c(-c4cccs4)c2c1N)CCCCC3	Mdm2 MdmX PPI 85 | Mdm2-MdmX conf 88 | Full FLuc ctr 53
NC(=O)NCCCC(NC(=O)c1ccc(C#CC2(O)CCCCC2)cc1)C(=O)O (configuration not stated)	Mdm2 MdmX PPI 61 (no result: SKKanGAS inh) | Mdm2-MdmX conf inactive
O=C(Cn1cnc2c(OCc3ccccc3)ncnc21)N[C@H](CO)Cc1cc2ccccc2[nH]1	Mdm2 MdmX PPI 51 (no result: SKKanGAS inh, Calb FLC, CSC inhib, T cruzi repl) | Mdm2-MdmX conf inactive
Cc1ccc(Cl)cc1Nc1nc(-c2sc(NC(=O)c3ccco3)nc2C)cs1	Mdm2 MdmX PPI 81 | Mdm2-MdmX conf inactive
C=CCNC(=O)c1c(CSc2ccc(Cl)cc2)noc1C(=O)NCc1ccccc1	none
COc1ccc(S(=O)(=O)NC2CC2)cc1Cl	none
COC(=O)[C@@]12CCCCN1[C@H](c1ccc(-c3ccc(F)cc3)cc1)[C@H]1C(=O)N(C)C(=O)[C@H]12	Mdm2 MdmX PPI 64 (no result: SKKanGAS inh, Calb FLC, CSC inhib, T cruzi repl) | Mdm2-MdmX conf 46 | Full FLuc ctr 48
CC(C)(CO)NCc1c(OCc2ccc(Cl)cc2)ccc2ccccc12	Mdm2 MdmX PPI 55 | Mdm2-MdmX conf inactive
CCOc1cc(/C=N/N=C(\N)c2nonc2N)cc(Br)c1OCc1cccc2ccccc12	Mdm2 MdmX PPI 69 | Mdm2-MdmX conf 59 | Full FLuc ctr inactive
O=C1N[C@@H](Cc2c[nH]c3ccccc23)COC(=O)[C@@H](Cc2ccc(F)cc2)C/C=C\C[C@H]1CC(=O)N(CCO)Cc1ccccc1	Mdm2 MdmX PPI 51 (no result: SKKanGAS inh, Calb FLC, T cruzi repl) | Mdm2-MdmX conf inactive
CC(=O)c1ccc(NC(=O)c2ccc(NC(=O)c3ccco3)cc2)cc1	Mdm2 MdmX PPI 71.4 | Mdm2-MdmX conf inactive
CCn1c(SCc2nc3ccccc3c(=O)[nH]2)nc2ccccc2c1=O	none (no result: CSC inhib)
CCc1ccc2c(c1)/C(=N/N(C)C(=S)NC)C(=O)N2	none
COC(=O)c1cn(C(=O)/C=C/c2ccc(OC)c(OC)c2)c2ccccc12	Mdm2 MdmX PPI 92 | Mdm2-MdmX conf 66 | Full FLuc ctr 39
COc1ccc(-c2nn(-c3ccccc3)cc2/C=N/O)cc1OC	none
Cc1c(Cl)cccc1NC(=S)N=Nc1c(O)n(CN2CCOCC2)c2ccccc12	Mdm2 MdmX PPI 82, T cruzi repl 63 (no result: SKKanGAS inh, Calb FLC) | Mdm2-MdmX conf 63 | Full FLuc ctr 51
CCn1c(C)c(C)c2cc(C(=O)NCCCN3CCCCC3C)ccc21 (configuration not stated)	none

Screens deposited in PubChem BioAssay by several laboratories.
